Results from ChEMBL document CHEMBL5321214, “Targeting the multifaceted neurotoxicity of Alzheimer's disease by tailored functionalisation of the curcumin scaffold” (Eur J Med Chem, 2023).
Activity calls are given as the source filed them. No cut-off for these calls is given here.

Tests used:
[1] = Toxicity against Drosophila W1118 assessed as proportion of eclosed-flies at 10 uM measured after 72 hrs
[2] = target: Amyloid-beta precursor protein (Homo sapiens) (UniProt P05067); assay: Anti-oligomeric activity against Abeta42 (unknown origin) assessed as depletion of the formation of toxic HMW Abeta42 oligomers at 2.5 uM measured after 2 to 10 days from sample solubilization by capillary electrophoresis assay; settings: time 2-10 day
Summary of the method: (§1)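 Aβ42 stock diluted to 221 μM in 20 mM sodium phosphate pH 7.4 containing compound (ethanol stocks 1.53 mM). Capillary electrophoresis: BGE 80 mM sodium phosphate pH 7.4, 30 mbar × 3 s hydrodynamic injection, +12 kV, 25 °C, 200 nm detection. Oligomers assigned by effective mobility; HMW oligomer peak quantified semiquantitatively as normalised area %.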

[3] = tested on: Microglia; assay: Antiinflammatory activity against Sprague-Dawley rat microglial cells assessed as inhibition of LPS-induced TNF-alpha production at 2.5 uM pretreated with compound for 1 hr followed by LPS stimulation for 24 hrs by ELISA; type: functional, cell-based; settings: time 25.0 hrs
Summary of the method: (§2)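 Primary cortical rat microglia in DMSO (≤0.1%) or vehicle for 1 h, then 100 ng/mL LPS for 24 h. TNF-α and IL-1β in culture medium by ELISA against standard curves (pg/mL), expressed as % of LPS-stimulated cultures. Mean ± SEM of 3 independent experiments; one-way ANOVA, Holm-Sidak test.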

[4] = Effect on IL-1 beta release in Sprague-Dawley rat microglial cells at 2.5 uM by ELISA; type: toxicity, cell-based; settings: microglia; summary of the method: as §2
[5] = Effect on TNF-alpha release in Sprague-Dawley rat microglial cells at 2.5 uM by ELISA; type: toxicity, cell-based; settings: microglia; summary of the method: as §2
[6] = tested on: Drosophila; assay: Downregulation of Nrf2 transcript expression in Spastin Drosophila (Tubulin/Gal4 RNAi DSpast) neurodegenerative model at 10 uM flies raised in compound-enriched food by real-time PCR analysis; type: functional
Summary of the method: (§3)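 Total RNA from 5 third-instar Spastin-RNAi larvae raised on standard or compound-enriched food; Tubulin-Gal4/+ as control line. One-step SYBR RT-qPCR normalised to Rp49 by the 2^−ΔΔCt method. n = 3 experiments; one-way ANOVA, Tukey's test.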

[7] = Toxicity against Drosophila W1118 assessed as proportion of eclosed-flies at 30 uM measured after 72 hrs
[8] = target: Amyloid-beta precursor protein (Homo sapiens) (UniProt P05067); assay: Anti-oligomeric activity against Abeta42 (unknown origin) assessed as depletion of the formation of toxic HMW Abeta42 oligomers at 1 uM measured at day 7 to 10 from sample solubilization by capillary electrophoresis assay; settings: time 7-10 day; summary of the method: as §1
[9] = tested on: Microglia; assay: Antiinflammatory activity against Sprague-Dawley rat microglial cells assessed as inhibition of LPS-induced TNF-alpha production at 1 to 2.5 uM pretreated with compound for 1 hr followed by LPS stimulation for 24 hrs by ELISA; type: functional, cell-based; settings: dose 1-2.5 µM, time 25.0 hrs; summary of the method: as §2
[10] = tested on: SH-SY5Y; assay: Antioxidant activity in human SH-SY5Y cells assessed as increase in intracellular GSH level at 2.5 uM incubated for 24 hrs by […] fluorescence analysis; type: functional
Summary of the method: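 SH-SY5Y (2×10^4 cells/well) grown 24 h, then exposed to 2.5 μM for 24 h at 37 °C. Fluorescent probe added 30 min at 37 °C; read at ex 355/em 460 nm. GSH (μM) from a GSH standard curve. Mean ± SEM of three experiments; one-way ANOVA with Dunnett's test.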

[11] = tested on: Drosophila; assay: Downregulation of SOD1 transcript expression in Spastin Drosophila (Tubulin/Gal4 RNAi DSpast) neurodegenerative model at 10 uM flies raised in compound-enriched food by real-time PCR analysis; type: functional; summary of the method: as §3
[12] = Toxicity against Drosophila W1118 assessed as proportion of eclosed-flies at 1 uM measured after 72 hrs
[13] = tested on: SH-SY5Y; assay: Antioxidant activity in human SH-SY5Y cells assessed as reduction in intracellular ROS formation at 2.5 uM incubated for 24 hrs followed by incubation with t-BuOOH for 30 mins by H2DCF-DA staining based fluorescence analysis; type: functional; settings: time 24.5 hrs
Summary of the method: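 SH-SY5Y (2×10^4 cells/well) exposed to 2.5 μM for 24 h, loaded with H2DCF-DA 30 min at room temperature, probe removed, then challenged with 50 μM t-BuOOH 30 min at room temperature. Fluorescence ex 485/em 535 nm, expressed as % ROS increase. Three independent experiments; one-way ANOVA with Dunnett's test.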

[14] = Toxicity against Drosophila W1118 assessed as proportion of eclosed-flies at 50 uM measured after 72 hrs
[15] = tested on: Microglia; assay: Cytotoxicity against Sprague-Dawley rat microglial cells assessed as decrease in cell viability at 5 uM incubated for 24 hrs by MTT assay; type: toxicity, cell-based
Summary of the method: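 Primary rat microglia, 6×10^4 cells/well, switched to serum-free medium 1 h before 24 h exposure (1–20 μM, DMSO ≤0.1%). MTT 0.18 mg/mL for 4 h at 37 °C, formazan dissolved in DMSO, absorbance 570 nm (reference 630 nm). Vehicle-treated cells = 100% viability.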

[16] = Toxicity against Drosophila W1118 assessed as proportion of eclosed-flies at 20 uM measured after 72 hrs
[17] = tested on: Microglia; assay: Antiinflammatory activity against Sprague-Dawley rat microglial cells assessed as inhibition of LPS-induced IL-1 beta production at 1 to 2.5 uM pretreated with compound for 1 hr followed by LPS stimulation for 24 hrs by ELISA; type: functional, cell-based; settings: dose 1-2.5 µM, time 25.0 hrs; summary of the method: as §2
[18] = target: Keap1/Nrf2 (Homo sapiens) (UniProt Q16236+Q14145); assay: Activation of Keap1/Nrf2 in human SH-SY5Y cells assessed as Nrf2 nuclear translocation by measuring increase in nuclear to cytosolic Nrf2 ratio at 2.5 uM incubated for 3 hrs by western blot analysis; type: cell-based; settings: filed as activator
Summary of the method: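 SH-SY5Y seeded 2×10^6 cells/dish, grown 24 h, then exposed 3 h at 37 °C, 5% CO2. Nuclear and cytosolic fractions immunoblotted for Nrf2, membranes stripped and reprobed for β-actin and lamin B1 as loading references. Mean ± SEM of three independent experiments; one-way ANOVA with Dunnett's test.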

[19] = target: Amyloid-beta precursor protein (Homo sapiens) (UniProt P05067); assay: Anti-oligomeric activity against Abeta42 (unknown origin) assessed as depletion of the formation of toxic HMW Abeta42 oligomers at 5 uM measured at day 7 from sample solubilization by capillary electrophoresis assay; settings: time 7.0 day; summary of the method: as §1
[20] = tested on: Drosophila; assay: Effect on CAT transcript expression in Spastin Drosophila (Tubulin/Gal4 RNAi DSpast) neurodegenerative model at 10 uM flies raised in compound-enriched food by real-time PCR analysis; type: functional; summary of the method: as §3
[21] = tested on: Drosophila; assay: Antioxidant activity in Spastin Drosophila (Tubulin/Gal4 RNAi DSpast) neurodegenerative model assessed as decrease in intracelluar ROS level in A2 muscle at 10 uM flies raised in compound-enriched food by DHE staining based fluorescence analysis; type: functional, organism-based
Summary of the method: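 Spastin-RNAi (Tubulin-Gal4 cross, 28 °C) third-instar larvae raised on compound-enriched food, dissected in HL3, stained 30 min with 30 μM DHE, fixed in 4% PFA, DAPI counterstained. Confocal imaging (DHE 580–630 nm); two 2500 μm² ROIs per muscle or two 1900 μm² ROIs per brain, 10–15 larvae per group; DHE/DAPI ratio.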

Chain of Amyloid-beta precursor protein (Homo sapiens) (P05067 whole entry, the tested form may be a part): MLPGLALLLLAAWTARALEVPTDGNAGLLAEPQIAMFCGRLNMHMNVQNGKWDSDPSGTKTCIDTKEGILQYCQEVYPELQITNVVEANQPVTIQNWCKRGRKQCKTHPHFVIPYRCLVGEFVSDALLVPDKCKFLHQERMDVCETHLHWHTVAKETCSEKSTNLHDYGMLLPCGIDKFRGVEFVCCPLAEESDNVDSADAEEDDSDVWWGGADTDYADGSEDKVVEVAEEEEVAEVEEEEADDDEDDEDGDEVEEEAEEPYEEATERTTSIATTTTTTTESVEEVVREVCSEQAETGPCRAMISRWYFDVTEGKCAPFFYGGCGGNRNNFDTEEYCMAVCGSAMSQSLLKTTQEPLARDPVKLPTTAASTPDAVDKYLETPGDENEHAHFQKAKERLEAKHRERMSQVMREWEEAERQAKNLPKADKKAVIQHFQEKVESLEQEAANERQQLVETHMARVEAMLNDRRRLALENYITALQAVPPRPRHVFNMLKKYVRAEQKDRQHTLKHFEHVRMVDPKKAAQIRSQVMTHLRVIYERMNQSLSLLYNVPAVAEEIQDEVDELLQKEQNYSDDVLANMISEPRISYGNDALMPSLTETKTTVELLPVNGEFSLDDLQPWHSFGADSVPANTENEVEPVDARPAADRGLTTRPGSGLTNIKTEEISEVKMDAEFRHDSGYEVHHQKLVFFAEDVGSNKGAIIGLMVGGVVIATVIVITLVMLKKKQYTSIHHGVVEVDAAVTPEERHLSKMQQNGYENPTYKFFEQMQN
Chain of Keap1/Nrf2 (Homo sapiens) (Q14145 whole entry, looked up): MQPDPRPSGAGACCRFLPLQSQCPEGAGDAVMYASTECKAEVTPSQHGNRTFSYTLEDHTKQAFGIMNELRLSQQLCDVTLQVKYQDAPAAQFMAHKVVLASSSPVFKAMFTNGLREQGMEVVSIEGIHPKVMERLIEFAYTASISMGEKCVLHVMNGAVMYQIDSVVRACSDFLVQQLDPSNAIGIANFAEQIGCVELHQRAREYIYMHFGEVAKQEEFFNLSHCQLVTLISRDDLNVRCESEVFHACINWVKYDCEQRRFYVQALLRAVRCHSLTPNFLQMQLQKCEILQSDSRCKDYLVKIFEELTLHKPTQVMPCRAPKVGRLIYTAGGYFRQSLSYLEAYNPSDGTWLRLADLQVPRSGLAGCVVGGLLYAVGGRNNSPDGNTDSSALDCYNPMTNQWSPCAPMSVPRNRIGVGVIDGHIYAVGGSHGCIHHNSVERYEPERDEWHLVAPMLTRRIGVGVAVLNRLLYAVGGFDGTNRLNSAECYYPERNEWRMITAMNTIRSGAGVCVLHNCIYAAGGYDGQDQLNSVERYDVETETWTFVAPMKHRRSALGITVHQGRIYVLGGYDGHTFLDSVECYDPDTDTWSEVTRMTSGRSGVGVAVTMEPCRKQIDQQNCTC
Chain of Keap1/Nrf2 (Homo sapiens) (Q16236 whole entry, looked up): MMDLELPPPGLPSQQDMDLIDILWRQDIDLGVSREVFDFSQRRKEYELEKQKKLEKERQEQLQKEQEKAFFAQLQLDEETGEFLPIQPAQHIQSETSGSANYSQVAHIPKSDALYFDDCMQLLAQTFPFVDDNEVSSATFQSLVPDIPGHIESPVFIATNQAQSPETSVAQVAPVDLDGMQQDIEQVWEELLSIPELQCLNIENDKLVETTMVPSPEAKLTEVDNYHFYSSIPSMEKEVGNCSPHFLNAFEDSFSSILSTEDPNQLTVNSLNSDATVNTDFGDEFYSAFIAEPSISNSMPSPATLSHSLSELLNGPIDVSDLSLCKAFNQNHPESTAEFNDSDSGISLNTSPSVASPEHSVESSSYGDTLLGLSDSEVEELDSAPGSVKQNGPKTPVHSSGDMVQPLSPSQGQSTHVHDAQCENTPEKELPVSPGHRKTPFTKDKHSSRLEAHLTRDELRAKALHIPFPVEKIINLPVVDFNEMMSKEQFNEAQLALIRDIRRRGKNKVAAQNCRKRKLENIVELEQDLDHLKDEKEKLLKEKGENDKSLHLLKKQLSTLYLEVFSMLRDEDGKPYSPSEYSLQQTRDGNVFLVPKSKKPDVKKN

- Activity [18]: Active
Structure (SMILES): CCCCn1cc(C/C(C(=O)/C=C/c2ccc(OC)cc2)=C(O)\C=C\c2ccc(OC)cc2)nn1
- Activity [1]: 93.831%
- Activity [2]: Active
- Activity [3]: Active
- Activity [4]: Non-Toxic
- Activity [5]: Non-Toxic
- inhibition [6]: Active
- Activity [7]: 85.461%
- Activity [8]: Active
- Activity [9]: Active
- Activity [10]: 40%
- inhibition [11]: Active
- Activity [12]: 95.238%
- inhibition at 2.5 µM [13]: 18%
- Activity [14]: 71.309%
- Activity [15]: Toxic
- Activity [16]: 88.099%
- Activity [17]: Active
- Activity [19]: Active
- Activity [20]: inactive
- Activity [21]: Active
